This passage reports inhibition, IC50 and Activity results from ChEMBL document CHEMBL1156629, “Synthesis and discovery of high affinity folate receptor-specific glycinamide ribonucleotide formyltransferase inhibitors with antitumor activity” (J Med Chem, 2008).

Assay [1] concerns KB. Kind of assay: cells. The note with it: Homo sapiens, read-out: INH.
Assay [2] is described as follows: Antiproliferative activity against human FRalpha expressing Chinese hamster RT16 cells in presence of folic acid. The note with it: Cricetulus griseus.
The test system of assay [3] is KB. Description: cells. The note with it: Homo sapiens.
Assay [4] has as its system KB. Description: Antiproliferative activity against human RFC and FRalpha expressing human KB cells in presence of folic acid.
Assay [5] deals with Folate receptor beta (Homo sapiens) (UniProt P14207). Kind of assay: Displacement of [3H]folic acid from human FRbeta in Chinese hamster D4 cells. The assay is classed as cell-based. In a few lines: (§1)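 Cells were acid-stripped (pH 3.5 acetate buffer) and washed in ice-cold HEPES-buffered saline, pH 7.4. They were then incubated 15 min at 0°C with 50 nM [3H]folic acid (0.5 Ci/mmol) and a range of unlabeled ligand concentrations. Bound label was normalized to Lowry protein. […] Mean of 3 experiments.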
Chain of Folate receptor beta (Homo sapiens) (P14207 17-230 limits assumed): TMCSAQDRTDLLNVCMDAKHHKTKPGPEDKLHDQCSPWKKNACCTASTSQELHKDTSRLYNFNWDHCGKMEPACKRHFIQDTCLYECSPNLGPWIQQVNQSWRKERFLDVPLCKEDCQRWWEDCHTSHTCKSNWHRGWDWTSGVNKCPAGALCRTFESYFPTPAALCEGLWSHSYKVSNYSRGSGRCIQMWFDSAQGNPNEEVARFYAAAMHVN
Background: Loss of bound radioactivity is the signal in a displacement assay; it reports binding, not function.

Assay [6] is described as follows: Antiproliferative activity against human RFC expressing Chinese hamster PC43-10 cells. The note with it: Cricetulus griseus.
Assay [7] relates to R2. Kind of assay: Antiproliferative activity against human RFC expressing Chinese hamster R2 cells.
The target of assay [8] is T1, Trifunctional purine biosynthetic protein adenosine-3 (Mus musculus, UniProt Q64737).
T1 sequence (Q64737 whole entry): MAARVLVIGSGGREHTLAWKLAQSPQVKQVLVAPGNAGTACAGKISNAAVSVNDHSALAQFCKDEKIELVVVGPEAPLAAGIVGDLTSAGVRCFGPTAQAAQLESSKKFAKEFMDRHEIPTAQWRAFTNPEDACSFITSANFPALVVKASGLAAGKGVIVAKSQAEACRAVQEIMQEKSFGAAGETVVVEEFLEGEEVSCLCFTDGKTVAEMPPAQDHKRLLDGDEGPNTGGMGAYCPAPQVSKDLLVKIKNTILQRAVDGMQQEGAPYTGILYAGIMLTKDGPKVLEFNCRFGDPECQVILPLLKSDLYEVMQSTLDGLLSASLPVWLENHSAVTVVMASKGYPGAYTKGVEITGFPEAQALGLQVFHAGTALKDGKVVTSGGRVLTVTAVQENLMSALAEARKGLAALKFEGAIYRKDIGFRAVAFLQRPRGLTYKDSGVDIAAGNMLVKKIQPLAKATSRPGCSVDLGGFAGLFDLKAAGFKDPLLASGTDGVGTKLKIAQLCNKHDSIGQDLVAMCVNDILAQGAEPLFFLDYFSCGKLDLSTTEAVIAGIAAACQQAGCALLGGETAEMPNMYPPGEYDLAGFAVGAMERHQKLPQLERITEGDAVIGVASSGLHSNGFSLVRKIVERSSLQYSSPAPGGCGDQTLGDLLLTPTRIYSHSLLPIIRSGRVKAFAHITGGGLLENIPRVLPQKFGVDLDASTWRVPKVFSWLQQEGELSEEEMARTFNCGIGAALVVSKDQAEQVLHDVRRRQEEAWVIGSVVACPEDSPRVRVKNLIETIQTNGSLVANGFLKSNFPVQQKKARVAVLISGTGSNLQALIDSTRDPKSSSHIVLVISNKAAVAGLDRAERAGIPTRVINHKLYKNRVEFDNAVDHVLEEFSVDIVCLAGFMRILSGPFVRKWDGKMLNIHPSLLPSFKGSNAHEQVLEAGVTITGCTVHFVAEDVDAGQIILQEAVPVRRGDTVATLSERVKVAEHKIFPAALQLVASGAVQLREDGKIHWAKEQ
Kind of assay: Inhibition of mouse recombinant GARFTase.

The target of assay [9] is T2, Reduced folate transporter (Homo sapiens) (UniProt P41440).
T2 sequence (whole entry): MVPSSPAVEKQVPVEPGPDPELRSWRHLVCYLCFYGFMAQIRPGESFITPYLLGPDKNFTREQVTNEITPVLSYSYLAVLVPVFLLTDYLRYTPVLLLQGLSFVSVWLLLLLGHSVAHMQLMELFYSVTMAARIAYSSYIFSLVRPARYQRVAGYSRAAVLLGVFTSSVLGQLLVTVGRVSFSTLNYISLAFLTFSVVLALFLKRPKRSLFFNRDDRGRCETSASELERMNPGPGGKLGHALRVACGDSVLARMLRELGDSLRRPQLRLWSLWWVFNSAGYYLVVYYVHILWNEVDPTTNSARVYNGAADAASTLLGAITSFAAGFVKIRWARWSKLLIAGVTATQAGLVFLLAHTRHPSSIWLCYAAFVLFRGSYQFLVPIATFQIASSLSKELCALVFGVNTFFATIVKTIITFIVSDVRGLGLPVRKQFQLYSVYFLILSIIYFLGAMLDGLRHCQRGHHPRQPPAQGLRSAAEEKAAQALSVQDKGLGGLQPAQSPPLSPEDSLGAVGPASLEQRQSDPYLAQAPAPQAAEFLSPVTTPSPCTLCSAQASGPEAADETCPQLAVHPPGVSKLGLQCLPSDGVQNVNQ
Kind of assay: Inhibition of human RFC-mediated [3H]MTX transport expressed in Chinese hamster PC43-10 cells. Format: cell-based. On the set-up: concentration or dose not given beside the values. The note with it: concentration not given here.

Assay [10] concerns IGROV-1. Description: Antiproliferative activity against human RFC and FRalpha expressing human IGROV1 cells in presence of folic acid.
Assay [11] concerns the target Folate receptor alpha (Homo sapiens) (UniProt P15328). Description: Displacement of [3H]folic acid from human FRalpha in Chinese hamster RT16 cells. The assay is classed as cell-based. In outline: as §1
A short description of assay [12]: Antiproliferative activity against human FRbeta expressing Chinese hamster D4 cells in presence of folic acid. The note with it: Cricetulus griseus.
In assay [13] the target is T2, Reduced folate transporter (Homo sapiens). Kind of assay: Inhibition of human RFC-mediated [3H]MTX transport in Chinese hamster PC43-10 cells at 10 uM. The assay is classed as cell-based.
Assay [14] deals with T3, Trifunctional purine biosynthetic protein adenosine-3 (Homo sapiens, UniProt P22102).
T3 sequence (P22102 whole entry): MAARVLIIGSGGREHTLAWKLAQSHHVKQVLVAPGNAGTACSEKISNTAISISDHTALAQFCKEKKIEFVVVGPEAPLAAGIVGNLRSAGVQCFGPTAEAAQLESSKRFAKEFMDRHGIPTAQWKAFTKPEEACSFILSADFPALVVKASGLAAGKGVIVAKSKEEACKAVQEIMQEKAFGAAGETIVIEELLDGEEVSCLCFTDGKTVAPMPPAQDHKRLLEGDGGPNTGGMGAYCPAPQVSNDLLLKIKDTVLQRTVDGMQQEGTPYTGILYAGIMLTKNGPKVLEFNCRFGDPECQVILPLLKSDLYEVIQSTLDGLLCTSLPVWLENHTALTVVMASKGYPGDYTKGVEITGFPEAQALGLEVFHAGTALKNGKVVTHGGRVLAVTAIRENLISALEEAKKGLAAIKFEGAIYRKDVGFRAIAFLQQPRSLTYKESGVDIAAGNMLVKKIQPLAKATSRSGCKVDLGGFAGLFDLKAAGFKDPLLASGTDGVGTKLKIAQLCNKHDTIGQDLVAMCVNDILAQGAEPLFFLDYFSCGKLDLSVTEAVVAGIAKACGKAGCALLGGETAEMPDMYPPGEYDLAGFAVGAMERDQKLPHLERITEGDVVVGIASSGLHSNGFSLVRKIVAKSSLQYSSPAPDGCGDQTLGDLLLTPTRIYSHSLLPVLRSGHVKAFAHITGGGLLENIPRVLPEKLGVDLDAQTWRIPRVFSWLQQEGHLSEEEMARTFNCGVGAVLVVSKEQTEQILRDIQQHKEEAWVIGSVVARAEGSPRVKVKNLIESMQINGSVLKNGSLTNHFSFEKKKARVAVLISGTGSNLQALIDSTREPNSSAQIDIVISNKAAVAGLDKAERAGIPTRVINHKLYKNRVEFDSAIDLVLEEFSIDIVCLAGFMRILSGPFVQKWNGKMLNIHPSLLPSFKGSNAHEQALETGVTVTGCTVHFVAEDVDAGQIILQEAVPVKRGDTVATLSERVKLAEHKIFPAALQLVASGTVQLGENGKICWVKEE

A short description of assay [15]: cells. The note with it: Cricetulus griseus, D4.
Assay [16] has as its system IGROV-1. Kind of assay: Antiproliferative activity against human RFC and FRalpha expressing human IGROV1 cells.
A short description of assay [17]: cells. The note with it: Cricetulus griseus, RT16.

Structures are written as SMILES. pIC50: −log10 of the molar value. Calls of active or inactive are those of the source. The calls are words filed in the database; no cut-off is given here. Where only a bound is given, the exact number is not on record here.

Broadly, the pIC50 is the IC50 on a negative log10 scale, so that one unit is a factor of ten.

Chain of Folate receptor alpha (Homo sapiens) (P15328 25-234 limits assumed): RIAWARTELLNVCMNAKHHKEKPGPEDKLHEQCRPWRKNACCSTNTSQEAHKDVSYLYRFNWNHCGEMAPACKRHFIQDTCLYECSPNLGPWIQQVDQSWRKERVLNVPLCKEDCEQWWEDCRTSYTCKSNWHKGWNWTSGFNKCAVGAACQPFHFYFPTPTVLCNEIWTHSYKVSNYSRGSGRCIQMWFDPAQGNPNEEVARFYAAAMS

Consider `Cc1nc(=O)c2cc(CN(C)c3ccc(C(=O)N[C@@H](CCC(=O)O)C(=O)O)s3)ccc2[nH]1` [RALTITREXED], for which, in assay [1], the inhibition at 1 µM is > 99%.

As to `Nc1nc2ccc3ccc(CNc4ccc5c(c4)CN([C@@H](CCC(=O)O)C(=O)O)C5=O)cc3c2c(=O)[nH]1`, the pIC50 in [2] is < 6.00; in assay [3] it was 8.24; in assay [4], 7.49.

As for `Nc1nc2[nH]c(CCCCc3ccc(C(=O)N[C@@H](CCC(=O)O)C(=O)O)cc3)cc2c(=O)[nH]1`, the outcome in assay [5] and in assay [11] was Active. The pIC50 in assay [6] was < 6.00; in [2], < 6.00; in assay [7], < 6.00; in [8] it was 6.82; in [10], < 6.00; in assay [4], < 6.00. Besides, in [9], the inhibition was < 20%. Also, the inhibition at 1 µM in assay [1] was > 97%.

Take `Nc1nc2[nH]c(CCCc3ccc(C(=O)N[C@@H](CCC(=O)O)C(=O)O)cc3)cc2c(=O)[nH]1`: the outcome in assay [5] and in assay [11] was Active. Besides, the negative-log IC50 (pIC50) in [6] is 6.52; in [2], < 6.00; in [7], 6.35; in [8], 5.61; in assay [10], < 6.00; in assay [12] it was < 6.00. Besides, in assay [4], the pIC50 is < 6.00. Besides, the inhibition in assay [9] was < 20%.

For the molecule `Nc1nc(=O)c2c([nH]1)NCC(CNc1ccc(C(=O)N[C@@H](CCC(=O)O)C(=O)O)cc1)N2C=O` (stereo partly specified), the inhibition in [13] is 60%.

The molecule `CN(Cc1cnc2nc(N)nc(N)c2n1)c1ccc(C(=O)N[C@@H](CCC(=O)O)C(=O)O)cc1` [METHOTREXATE] came in with an inhibition in assay [13] of 60%.

Turning to `Nc1nc2[nH]c(CCCCCc3ccc(C(=O)N[C@@H](CCC(=O)O)C(=O)O)cc3)cc2c(=O)[nH]1`, the result in assay [5] and in [11] was Active. In addition, the negative-log IC50 (pIC50) in assay [6] is < 6.00; in assay [14] it was 8.14; in assay [2], < 6.00; in assay [7], < 6.00; in [8] it was 5.65; in [10], < 6.00. Also, the pIC50 in assay [12] and in assay [4] was < 6.00 throughout. The inhibition in assay [9] was < 20%.

As for `Nc1nc2c(c(=O)[nH]1)C[C@@H](CCc1ccc(C(=O)N[C@@H](CCC(=O)O)C(=O)O)cc1)CN2` [LOMETREXOL], the values for the pIC50 in [2] and in assay [12] were 6.73 and 6.56, respectively. For the same molecule, the inhibition in assay [13] was found to be 60%.

Regarding `Nc1nc2[nH]c(Cc3ccc(C(=O)N[C@@H](CCC(=O)O)C(=O)O)cc3)cc2c(=O)[nH]1`, the pIC50 in assay [15] was < 6.00; in [6] it was < 6.00; in [14] it was < 6.00; in assay [2] it was < 6.00; in assay [7], < 6.00; in assay [8], < 4.70. Moreover, the pIC50 in assay [3], in assay [16], in assay [10], in assay [17], in assay [12] and in assay [4] was < 6.00 each time. Also, the inhibition in assay [9] is < 20%.

With `COc1cc(NCc2ccc3nc(N)nc(N)c3c2C)cc(OC)c1OC` [TRIMETREXATE], the values for the pIC50 in [10] and in assay [12] were 8.07 and 8.21, respectively.

Take `Nc1nc2[nH]cc(CCc3ccc(C(=O)N[C@@H](CCC(=O)O)C(=O)O)cc3)c2c(=O)[nH]1` [PEMETREXED]: the inhibition in [13] came out at 60%. Moreover, the pIC50 in assay [10] was 6.70.

As to `Nc1nc2[nH]c(CCCCCCc3ccc(C(=O)N[C@@H](CCC(=O)O)C(=O)O)cc3)cc2c(=O)[nH]1`, the pIC50 was 6.70 in assay [15]; < 6.00 in [6]; 8.07 in assay [14]; < 6.00 in assay [2]; < 6.00 in [7]; 5.60 in [8]. For the same molecule, the pIC50 in assay [16] is 6.51; in assay [10], < 6.00; in assay [17], 6.79; in [12], < 6.00; in [4], < 6.00. Besides, the outcome in assay [5] and in [11] was Active. Besides, the inhibition in [9] is < 20%.
